Values after ≈ are worked out from the molar mass of the structure shown.
Tests used:
[1] = system: Mycobacterium tuberculosis; assay: Antimycobacterial activity against drug-sensitive Mycobacterium tuberculosis H37Rv ATCC 27294 after 7 days by microplate alamar blue assay; assay type: functional; settings: H37Rv ATCC 27294, 168 h
Summary of the method: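 Microplate Alamar Blue Assay against M. tuberculosis H37Rv ATCC 27294, read by fluorescence. MIC was the lowest concentration that reduced fluorescence by >90% relative to the mean of replicate bacterium-only controls.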

[2] = system: Staphylococcus epidermidis; assay: Antibacterial activity against methicillin-resistant Staphylococcus epidermidis 12-6 after 18 to 24 hrs by NCCLS M100-S11 based assay; assay type: functional
Summary of the method: (§1)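 Broth MIC set up per NCCLS M100-S11. Plates were incubated at 35 °C for 18–24 h. MIC was the lowest concentration that inhibited visible bacterial growth, i.e. complete growth inhibition.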

[3] = system: Staphylococcus aureus; assay: Antibacterial activity against methicillin-sensitive Staphylococcus aureus 12-1 after 18 to 24 hrs by NCCLS M100-S11 based assay; assay type: functional
[4] = system: Staphylococcus epidermidis; assay: Antibacterial activity against methicillin-sensitive Staphylococcus epidermidis 12-1 after 18 to 24 hrs by NCCLS M100-S11 based assay; assay type: functional
[5] = system: Staphylococcus aureus; assay: Antibacterial activity against methicillin-resistant Staphylococcus aureus 12-2 after 18 to 24 hrs by NCCLS M100-S11 based assay; assay type: functional; summary of the method: as §1
[6] = system: Pseudomonas aeruginosa; assay: Antibacterial activity against Pseudomonas aeruginosa 12-12 after 18 to 24 hrs by NCCLS M100-S11 based assay; assay type: functional
[7] = system: Escherichia coli; assay: Antibacterial activity against Escherichia coli ATCC 25922 after 18 to 24 hrs by NCCLS M100-S11 based assay; assay type: functional
[8] = system: Klebsiella pneumoniae; assay: Antibacterial activity against Klebsiella pneumoniae 12-1 after 18 to 24 hrs by NCCLS M100-S11 based assay; assay type: functional
[9] = system: Staphylococcus aureus; assay: Antibacterial activity against Staphylococcus aureus ATCC 25923 after 18 to 24 hrs by NCCLS M100-S11 based assay; assay type: functional
[10] = system: Streptococcus pneumoniae; assay: Antibacterial activity against Streptococcus pneumoniae ATCC 49619 after 18 to 24 hrs by NCCLS M100-S11 based assay; assay type: functional
[11] = Apparent volume of distribution in rat at 25 mg/kg, po administered as single dose; assay type: ADME, organism-based; settings: in vivo
Summary of the method: (§2)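 Rats given one oral dose of 25 mg/kg; n = 6 animals, values as mean ± SD. Plasma profile gave Cmax, Tmax, AUC from zero to infinity, elimination half-life, mean residence time, apparent clearance (CL/F) and apparent volume of distribution (Vd/F).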

[12] = Half life in rat at 25 mg/kg, po administered as single dose; assay type: ADME, organism-based; settings: in vivo; summary of the method: as §2
[13] = system: Rattus norvegicus; assay: Acute toxicity in rat assessed as mortality at 500 mg/kg, po administered as single dose measured up to 7 days post dose; assay type: organism-based; settings: in vivo, 168 h
Summary of the method: (§3)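 Single dose given intravenously to mice (50 and 100 mg/kg) or orally to rats (500 and 1000 mg/kg).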

[14] = system: Mus musculus; assay: Acute toxicity in mouse assessed as mortality at 50 to 100 mg/kg, iv administered as single dose measured up to 7 days post dose; assay type: organism-based; settings: in vivo, 168 h; summary of the method: as §3
[15] = Apparent clearance in rat at 25 mg/kg, po administered as single dose; assay type: ADME, organism-based; settings: in vivo; summary of the method: as §2
[16] = Cmax in rat at 25 mg/kg, po administered as single dose; assay type: ADME, organism-based; parameters: dose 25 mg/kg, route oral; settings: in vivo; summary of the method: as §2
[17] = system: Rattus norvegicus; assay: Acute toxicity in rat assessed as mortality at 1000 mg/kg, po administered as single dose measured up to 7 days post dose; assay type: organism-based; settings: in vivo, 168 h; summary of the method: as §3
[18] = Tmax in rat at 25 mg/kg, po administered as single dose; assay type: ADME, organism-based; settings: in vivo; summary of the method: as §2
[19] = AUC (0 to infinity) in rat at 25 mg/kg, po administered as single dose; assay type: ADME, organism-based; parameters: dose 25 mg/kg, route oral, time infinity; settings: in vivo; summary of the method: as §2
[20] = Mean residence time in rat at 25 mg/kg, po administered as single dose; assay type: ADME, organism-based; settings: in vivo; summary of the method: as §2

Cc1ccn2c(C(=O)NCCOc3ccccc3[N+](=O)[O-])c(C)nc2c1
MIC90 [1]: 0.5 µg/mL (≈ 1.41 µM)

Cc1ccc2nc(C)c(C(=O)NCCOc3ccc(Cl)cc3)n2c1
MIC [2]: > 32 µg/mL
MIC [3]: > 32 µg/mL
MIC [4]: > 32 µg/mL
MIC [5]: > 32 µg/mL
MIC [6]: > 32 µg/mL
MIC [7]: > 32 µg/mL
MIC [8]: > 32 µg/mL
MIC90 [1]: 0.03 µg/mL (≈ 0.0873 µM)
MIC [9]: > 32 µg/mL
MIC [10]: > 32 µg/mL

Cc1ccc(OCCNC(=O)c2c(C)nc3cc(C)ccn23)cc1
MIC90 [1]: 0.673 µg/mL (≈ 2.08 µM)

Cc1ccn2c(C(=O)NCCOc3ccc(Br)cc3)c(C)nc2c1
MIC90 [1]: 0.463 µg/mL (≈ 1.19 µM)

Cc1ccc(OCCNC(=O)c2c(C)nc3ccc(C)cn23)cc1
MIC90 [1]: 0.204 µg/mL (≈ 0.631 µM)

COc1ccccc1OCCNC(=O)c1c(C)nc2cc(C)ccn12
MIC90 [1]: 2 µg/mL (≈ 5.89 µM)

Cc1ccc2nc(C)c(C(=O)NCCNc3ccc(Br)cc3)n2c1
MIC90 [1]: 0.25 µg/mL (≈ 0.646 µM)

Cc1ccn2c(C(=O)NCCOc3ccccc3)c(C)nc2c1
MIC90 [1]: 0.935 µg/mL (≈ 3.02 µM)

Cc1cccc(OCCNC(=O)c2c(C)nc3cc(C)ccn23)c1
MIC90 [1]: 0.329 µg/mL (≈ 1.02 µM)

Cc1ccn2c(C(=O)NCCOc3ccc(-c4ccccc4)cc3)c(C)nc2c1
MIC90 [1]: 0.518 µg/mL (≈ 1.34 µM)

Cc1ccn2c(C(=O)NCCOc3ccc(Cl)cc3)c(C)nc2c1
MIC90 [1]: 2 µg/mL (≈ 5.82 µM)

Cc1cccc(OCCNC(=O)c2c(C)nc3ccc(C)cn23)c1
MIC [2]: > 32 µg/mL
MIC [3]: > 32 µg/mL
MIC [4]: > 32 µg/mL
MIC [5]: > 32 µg/mL
MIC [6]: > 32 µg/mL
MIC [7]: > 32 µg/mL
MIC [8]: > 32 µg/mL
MIC90 [1]: 0.029 µg/mL (≈ 0.0897 µM)
MIC [9]: > 32 µg/mL
MIC [10]: > 32 µg/mL

Cc1ccc2nc(C)c(C(=O)NCCOc3ccc(Br)cc3)n2c1
Vd/F [11]: 186 L/kg
half-life [12]: 90 min
MIC [2]: > 32 µg/mL
MIC [3]: > 32 µg/mL
MIC [4]: > 32 µg/mL
MIC [5]: > 32 µg/mL
Activity [13]: Non-Toxic
Activity [14]: Non-Toxic
CL/F [15]: 1440 mL/min/kg
MIC [6]: > 32 µg/mL
Cmax [16]: 225 ng/mL
MIC [7]: > 32 µg/mL
Activity [17]: Non-Toxic
MIC [8]: > 32 µg/mL
Tmax [18]: 30 min
MIC90 [1]: 0.027 µg/mL (≈ 0.0695 µM)
MIC [9]: > 32 µg/mL
AUC(0-inf) [19]: 288 ng·h/mL
MIC [10]: > 32 µg/mL
MRT [20]: 96 min

COc1ccccc1OCCNC(=O)c1c(C)nc2ccc(C)cn12
MIC90 [1]: 0.401 µg/mL (≈ 1.18 µM)

COc1ccc(OCCNC(=O)c2c(C)nc3cc(C)ccn23)cc1
MIC90 [1]: 2 µg/mL (≈ 5.89 µM)

Cc1ccc2nc(C)c(C(=O)NCCOc3ccc([N+](=O)[O-])cc3)n2c1
MIC90 [1]: 0.245 µg/mL (≈ 0.691 µM)

Cc1ccn2c(C(=O)NCCOc3ccccc3C)c(C)nc2c1
MIC90 [1]: 0.231 µg/mL (≈ 0.714 µM)

Cc1ccn2c(C(=O)NCCOc3ccc(F)cc3)c(C)nc2c1
MIC90 [1]: 2 µg/mL (≈ 6.11 µM)

Cc1ccc2nc(C)c(C(=O)NCCOc3ccc(F)cc3)n2c1
MIC90 [1]: 0.146 µg/mL (≈ 0.446 µM)

Cc1ccn2c(C(=O)NCCOc3cccc([N+](=O)[O-])c3)c(C)nc2c1
MIC90 [1]: 0.5 µg/mL (≈ 1.41 µM)

Cc1ccn2c(C(=O)NCCOc3ccc([N+](=O)[O-])cc3)c(C)nc2c1
MIC90 [1]: 4 µg/mL (≈ 11.3 µM)

COc1cccc(OCCNC(=O)c2c(C)nc3ccc(C)cn23)c1
Vd/F [11]: 188 L/kg
half-life [12]: 67.2 min
MIC [2]: > 32 µg/mL
MIC [3]: > 32 µg/mL
MIC [4]: > 32 µg/mL
MIC [5]: > 32 µg/mL
Activity [13]: Non-Toxic
Activity [14]: Non-Toxic
CL/F [15]: 1940 mL/min/kg
MIC [6]: > 32 µg/mL
Cmax [16]: 351 ng/mL
MIC [7]: > 32 µg/mL
MIC [8]: > 32 µg/mL
Tmax [18]: 10.2 min
MIC90 [1]: 0.03 µg/mL (≈ 0.0884 µM)
MIC [9]: > 32 µg/mL
AUC(0-inf) [19]: 214 ng·h/mL
MIC [10]: > 32 µg/mL
MRT [20]: 42.6 min

Cc1ccc2nc(C)c(C(=O)NCCOc3ccccc3[N+](=O)[O-])n2c1
MIC90 [1]: 0.303 µg/mL (≈ 0.855 µM)

Cc1ccc2nc(C)c(C(=O)NCCOc3ccccc3C)n2c1
MIC [2]: > 32 µg/mL
MIC [3]: > 32 µg/mL
MIC [4]: > 32 µg/mL
MIC [5]: > 32 µg/mL
MIC [6]: > 32 µg/mL
MIC [7]: > 32 µg/mL
MIC [8]: > 32 µg/mL
MIC90 [1]: 0.038 µg/mL (≈ 0.118 µM)
MIC [9]: > 32 µg/mL
MIC [10]: > 32 µg/mL

COc1ccc(OCCNC(=O)c2c(C)nc3ccc(C)cn23)cc1
MIC [2]: > 32 µg/mL
MIC [3]: > 32 µg/mL
MIC [4]: > 32 µg/mL
MIC [5]: > 32 µg/mL
MIC [6]: > 32 µg/mL
MIC [7]: > 32 µg/mL
MIC [8]: > 32 µg/mL
MIC90 [1]: 0.031 µg/mL (≈ 0.0913 µM)
MIC [9]: > 32 µg/mL
MIC [10]: > 32 µg/mL

Cc1ccc2nc(C)c(C(=O)NCCOc3ccc(-c4ccccc4)cc3)n2c1
MIC90 [1]: 0.39 µg/mL (≈ 1.01 µM)

Cc1ccc2nc(C)c(C(=O)NCCOc3ccccc3)n2c1
Vd/F [11]: 33.8 L/kg
half-life [12]: 25.8 min
MIC [2]: > 32 µg/mL
MIC [3]: > 32 µg/mL
MIC [4]: > 32 µg/mL
MIC [5]: > 32 µg/mL
Activity [13]: Non-Toxic
Activity [14]: Non-Toxic
CL/F [15]: 919 mL/min/kg
MIC [6]: > 32 µg/mL
Cmax [16]: 655 ng/mL
MIC [7]: > 32 µg/mL
MIC [8]: > 32 µg/mL
Tmax [18]: 19.8 min
MIC90 [1]: 0.054 µg/mL (≈ 0.175 µM)
MIC [9]: > 32 µg/mL
AUC(0-inf) [19]: 453 ng·h/mL
MIC [10]: > 32 µg/mL
MRT [20]: 36.6 min

COc1cccc(OCCNC(=O)c2c(C)nc3cc(C)ccn23)c1
MIC90 [1]: 0.254 µg/mL (≈ 0.748 µM)

NNC(=O)c1ccncc1 [ISONIAZID]
MIC90 [1]: 0.049 µg/mL (≈ 0.357 µM)

CO[C@H]1/C=C/O[C@@]2(C)Oc3c(C)c(O)c4c(O)c(c(/C=N/N5CCN(C)CC5)c(O)c4c3C2=O)NC(=O)/C(C)=C\C=C\[C@H](C)[C@H](O)[C@@H](C)[C@@H](O)[C@@H](C)[C@H](OC(C)=O)[C@@H]1C [RIFAMPIN]
MIC90 [1]: 0.05 µg/mL (≈ 0.0608 µM)
